*1 amine or outer side, *2 acyl side, *3 side chain or, on linkers, in order; H or OH if unused. Where a SMILES comes first, the peptide text is derived from it. Bridges are numbered along the chain shown (N, C = ends). [ ]: non-standard residue; d: D form. The star is where a group is joined. Staurosporine = CO[C@@H]1[C@H](N(C)*)C[C@H]2O[C@]1(C)n1c3ccccc3c3c4c(c5c6ccccc6n2c5c31)C(=O)NC4; Suc = O=C(CCC(=O)[*:2])[*:1]; Dap = NC[C@H](N)C(=O)O; βAla = NCCC(=O)O

Experiment [1] has as its target MAP kinase-activated protein kinase 2 (Homo sapiens) (UniProt P49137). Put plainly: Binding affinity to human MAPKAPK2 at 500 nM by cell-based competition binding assay relative to control in presence of DTT. A digest of the protocol: (§1)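 Competition binding screen (Ambit) across a panel of 90 kinases, scoring test ligand displacement of each kinase's binding relative to control. The screen ran under reducing conditions with 7.5 mM DTT.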

Experiment [2] deals with Tyrosine-protein kinase receptor UFO (Homo sapiens) (UniProt P30530). Put plainly: Binding affinity to human AXL at 500 nM by cell-based competition binding assay relative to control in presence of DTT. A digest of the protocol:
(§2)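 Kinase binding profiling ran on a commercial (Ambit) competitive binding screen against a panel of 90 kinases. The screen used reducing conditions with 7.5 mM DTT. To withstand the DTT, the bivalent ligand was tested as its amide isostere, with the disulfide replaced. A staurosporine derivative carrying a 3 β-alanine linker was run as the reference compound.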

The target of experiment [3] is Macrophage colony-stimulating factor 1 receptor (Homo sapiens) (UniProt P07333). The experiment in a line: Binding affinity to human CSF1R at 500 nM by cell-based competition binding assay relative to control in presence of DTT. In short, it runs like this: (§3)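 Commercial (Ambit) competitive kinase-binding panel of 90 kinases measured the binding profile. Run under reducing conditions of 7.5 mM DTT. Binding is expressed relative to control.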

For experiment [4], the target named is Insulin receptor (Homo sapiens) (UniProt P06213). The experiment in a line: Binding affinity to human INSR at 500 nM by cell-based competition binding assay relative to control in presence of DTT. A digest of the protocol:
as §1

In experiment [5] the target is Serine/threonine-protein kinase pim-1 (Homo sapiens) (UniProt P11309). Put plainly: Binding affinity to human PIM1 at 500 nM by cell-based competition binding assay relative to control in presence of DTT.
Experiment [6] has as its target T1, Serine/threonine-protein kinase STK11 (Homo sapiens) (UniProt Q15831).
T1 sequence (whole entry): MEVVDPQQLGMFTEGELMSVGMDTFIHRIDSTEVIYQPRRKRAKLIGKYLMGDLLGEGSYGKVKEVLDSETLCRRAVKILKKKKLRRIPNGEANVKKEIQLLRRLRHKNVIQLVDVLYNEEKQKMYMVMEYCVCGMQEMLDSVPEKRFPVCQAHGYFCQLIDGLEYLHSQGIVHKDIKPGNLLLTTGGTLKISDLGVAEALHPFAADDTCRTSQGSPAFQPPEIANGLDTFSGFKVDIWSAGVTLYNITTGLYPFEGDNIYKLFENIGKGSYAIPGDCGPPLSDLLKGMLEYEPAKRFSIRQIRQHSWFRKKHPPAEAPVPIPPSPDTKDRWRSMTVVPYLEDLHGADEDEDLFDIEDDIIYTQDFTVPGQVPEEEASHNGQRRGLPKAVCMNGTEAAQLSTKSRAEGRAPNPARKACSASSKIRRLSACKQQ
Put plainly: Binding affinity to human LKB1 at 200 nM by cell-based competition binding assay relative to control in presence of DTT. In short, it runs like this:
as §1

Experiment [7] has as its target T2, Serine/threonine-protein kinase Chk1 (Homo sapiens) (UniProt O14757).
T2 sequence (whole entry): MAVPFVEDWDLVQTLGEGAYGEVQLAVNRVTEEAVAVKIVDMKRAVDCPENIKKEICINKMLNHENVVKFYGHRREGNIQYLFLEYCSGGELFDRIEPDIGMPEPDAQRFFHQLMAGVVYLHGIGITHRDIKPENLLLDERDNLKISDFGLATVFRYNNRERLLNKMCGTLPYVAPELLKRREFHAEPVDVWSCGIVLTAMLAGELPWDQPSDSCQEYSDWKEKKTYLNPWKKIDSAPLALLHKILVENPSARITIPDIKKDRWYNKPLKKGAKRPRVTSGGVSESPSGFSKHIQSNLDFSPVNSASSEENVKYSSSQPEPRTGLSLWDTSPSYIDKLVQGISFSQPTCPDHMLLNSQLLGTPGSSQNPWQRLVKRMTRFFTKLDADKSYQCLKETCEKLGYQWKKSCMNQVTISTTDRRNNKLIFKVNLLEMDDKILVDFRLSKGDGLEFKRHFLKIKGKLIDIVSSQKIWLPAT
The experiment in a line: Binding affinity to human CHEK1 at 200 nM by cell-based competition binding assay relative to control in presence of DTT. In short, it runs like this: as §3

Experiment [8] deals with Focal adhesion kinase 1 (Homo sapiens) (UniProt Q05397). Put plainly: Binding affinity to human PTK2 at 200 nM by cell-based competition binding assay relative to control in presence of DTT.
In experiment [9] the test system is Tyrosine-protein kinase ABL1 (Homo sapiens), P00519 [T315I]. Put plainly: Binding affinity to human ABL1 T315I mutant at 50 nM by cell-based competition binding assay relative to control in presence of DTT. A digest of the protocol: as §2
Experiment [10] concerns the target Cyclin-dependent kinase 3 (Homo sapiens) (UniProt Q00526). The experiment in a line: Binding affinity to human CDK3 at 50 nM by cell-based competition binding assay relative to control in presence of DTT. A digest of the protocol: as §2
For experiment [11], the target named is Serine/threonine-protein kinase 32C (Homo sapiens) (UniProt Q86UX6). The experiment in a line: Binding affinity to human YANK3 at 50 nM by cell-based competition binding assay relative to control in presence of DTT.
For experiment [12], the target named is Insulin receptor (Homo sapiens) (UniProt P06213). The experiment in a line: Binding affinity to human INSR at 50 nM by cell-based competition binding assay relative to control in presence of DTT. A digest of the protocol: as §1
In experiment [13] the target is Mitogen-activated protein kinase 9 (Homo sapiens) (UniProt P45984). Put plainly: Binding affinity to human JNK2 at 50 nM by cell-based competition binding assay relative to control in presence of DTT. In short, it runs like this: as §1
Experiment [14] concerns the target Casein kinase I isoform gamma-2 (Homo sapiens) (UniProt P78368). The experiment in a line: Binding affinity to human CSNK1G2 at 50 nM by cell-based competition binding assay relative to control in presence of DTT. In short, it runs like this: as §3
Experiment [15] concerns the target Serine/threonine-protein kinase pim-3 (Homo sapiens) (UniProt Q86V86). Put plainly: Binding affinity to human PIM3 at 50 nM by cell-based competition binding assay relative to control in presence of DTT.

On to `CO[C@@H]1[C@H](N(C)C(=O)CCC(=O)NCCC(=O)NCCC(=O)NCCC(N)=O)C[C@H]2O[C@]1(C)n1c3ccccc3c3c4c(c5c6ccccc6n2c5c31)C(=O)NC4`, for which the Activity in [1] was 100%; in experiment [2] it was 8%; in experiment [3] it was 22%; in experiment [4] it was 55%; in experiment [5], 20%.
Regarding `CO[C@@H]1[C@H](N(C)C(=O)CCC(=O)NCCC(=O)NCCC(=O)NCCC(=O)NCCC(=O)NCCC(=O)NCCC(=O)NCCC(=O)N[C@H]2CSSC[C@@H](C(=O)NCC(N)=O)NC(=O)CNC(=O)[C@H](Cc3ccccc3)NC(=O)[C@H](C(C)C)NC(=O)[C@H](CCCNC(=N)N)NC(=O)[C@H](Cc3ccccc3)NC(=O)[C@H](C(C)C)NC2=O)C[C@H]2O[C@]1(C)n1c3ccccc3c3c4c(c5c6ccccc6n2c5c31)C(=O)NC4` ({Staurosporine-Suc-βAla-βAla-βAla-βAla-βAla-βAla-βAla}-CVFRVFGCG-NH2; disulfide 1-8), the values for the Activity in experiment [6], in experiment [7] and in experiment [8] were 81%, 60% and 91%, respectively.
For `CO[C@@H]1[C@H](N(C)C(=O)CCC(=O)NCCC(=O)NCCC(=O)NCCC(=O)NCCC(=O)NCCC(=O)NCCC(=O)NCCC(=O)N[C@H]2CNC(=O)C[C@@H](C(N)=O)NC(=O)CNC(=O)[C@H](Cc3ccccc3)NC(=O)[C@H](C(C)C)NC(=O)[C@H](CCCNC(=N)N)NC(=O)[C@H](Cc3ccccc3)NC(=O)[C@H](C(C)C)NC2=O)C[C@H]2O[C@]1(C)n1c3ccccc3c3c4c(c5c6ccccc6n2c5c31)C(=O)NC4` ({Staurosporine-Suc-βAla-βAla-βAla-βAla-βAla-βAla-βAla}-[Dap]VFRVFGD-NH2; lactam 1-8), the Activity in experiment [9] was found to be 100%; in [10] it was 100%; in experiment [11], 100%; in experiment [12], 92%; in experiment [13], 88%; in experiment [14], 100%. The Activity in experiment [15] turned out to be 66%.

The record behind these values is ChEMBL document CHEMBL1152541, “Staurosporine tethered peptide ligands that target cAMP-dependent protein kinase (PKA): optimization and selectivity profiling” (Bioorg Med Chem, 2009).
